For assay [1], the target named is Tyrosine-protein kinase SYK (Homo sapiens) (UniProt P43405). Put plainly: Inhibition of SYK (unknown origin) at 30 uM by microfluidic mobility shift assay relative to control. In outline:
(§1)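 Single-point screen against a 24-kinase panel in a commercial microfluidic assay format. Compounds were tested at 30 µM, with ATP at approximately the Km,[ATP] of each enzyme. H-89 was included on each assay plate as an internal control.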

Assay [2] addresses T1, Mitogen-activated protein kinase 12 (Homo sapiens) (UniProt P53778).
T1 sequence (whole entry): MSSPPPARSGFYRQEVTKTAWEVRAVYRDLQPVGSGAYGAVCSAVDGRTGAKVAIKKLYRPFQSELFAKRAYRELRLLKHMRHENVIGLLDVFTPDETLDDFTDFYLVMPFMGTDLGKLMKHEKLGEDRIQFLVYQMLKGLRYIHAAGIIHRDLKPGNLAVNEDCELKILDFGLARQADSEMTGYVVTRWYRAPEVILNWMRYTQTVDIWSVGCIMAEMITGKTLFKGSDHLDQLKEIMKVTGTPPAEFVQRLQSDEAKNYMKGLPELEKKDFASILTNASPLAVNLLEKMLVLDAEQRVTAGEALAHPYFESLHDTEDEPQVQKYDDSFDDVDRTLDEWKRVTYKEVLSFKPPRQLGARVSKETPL
Put plainly: Inhibition of p38gamma (unknown origin) at 30 uM by microfluidic mobility shift assay relative to control. The method, boiled down: as §1

Assay [3] deals with Ribosomal protein S6 kinase alpha-2 (Homo sapiens) (UniProt Q15349). Put plainly: Inhibition of RSK3 (unknown origin) at 30 uM by microfluidic mobility shift assay relative to control. In outline:
as §1

Assay [4] addresses T2, Inhibitor of nuclear factor kappa-B kinase subunit beta (Homo sapiens) (UniProt O14920).
T2 sequence (whole entry): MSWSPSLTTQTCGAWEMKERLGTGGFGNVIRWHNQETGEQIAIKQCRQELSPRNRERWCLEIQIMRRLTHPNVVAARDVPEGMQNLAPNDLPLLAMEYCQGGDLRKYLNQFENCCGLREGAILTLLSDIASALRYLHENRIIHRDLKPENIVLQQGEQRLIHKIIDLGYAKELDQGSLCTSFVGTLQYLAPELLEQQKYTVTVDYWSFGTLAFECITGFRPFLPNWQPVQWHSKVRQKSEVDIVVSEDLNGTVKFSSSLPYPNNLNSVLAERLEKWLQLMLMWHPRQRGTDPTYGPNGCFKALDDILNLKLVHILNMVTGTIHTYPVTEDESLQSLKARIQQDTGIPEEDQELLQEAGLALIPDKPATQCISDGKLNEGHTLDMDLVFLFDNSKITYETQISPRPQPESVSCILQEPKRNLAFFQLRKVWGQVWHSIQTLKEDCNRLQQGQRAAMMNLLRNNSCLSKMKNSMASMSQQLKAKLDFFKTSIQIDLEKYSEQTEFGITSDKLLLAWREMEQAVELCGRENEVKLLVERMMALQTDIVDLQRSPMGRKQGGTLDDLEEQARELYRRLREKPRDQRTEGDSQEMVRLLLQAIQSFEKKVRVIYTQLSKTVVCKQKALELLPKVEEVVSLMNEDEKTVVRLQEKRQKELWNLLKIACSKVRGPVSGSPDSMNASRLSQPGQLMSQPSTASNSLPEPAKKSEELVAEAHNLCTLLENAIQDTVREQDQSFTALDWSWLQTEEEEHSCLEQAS
Put plainly: Inhibition of IKKbeta (unknown origin) at 30 uM by microfluidic mobility shift assay relative to control. In outline:
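Single-point screen at 30 µM test compound across a 24-kinase panel in a microfluidic assay format. ATP was set near each enzyme's Km,[ATP]. […] The pan-AGC inhibitor H-89 served as an internal control on every assay plate.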

Assay [5] concerns the target Casein kinase I isoform delta (Homo sapiens, UniProt P48730). As to the kind of experiment: Inhibition of CK1delta (unknown origin) by microfluidic mobility shift assay.
The target of assay [6] is Hepatocyte growth factor receptor (Homo sapiens, UniProt P08581). Put plainly: Inhibition of MET (unknown origin) by microfluidic mobility shift assay.
The target of assay [7] is Proto-oncogene tyrosine-protein kinase Src (Homo sapiens, UniProt P12931). As to the kind of experiment: Inhibition of SRC (unknown origin) by microfluidic mobility shift assay.
Assay [8] concerns the target Tyrosine-protein kinase Lck (Homo sapiens, UniProt P06239). As to the kind of experiment: Inhibition of LCK (unknown origin) by microfluidic mobility shift assay.
Assay [9] has as its target Tyrosine-protein kinase Lyn (Homo sapiens, UniProt P07948). As to the kind of experiment: Inhibition of LYN (unknown origin) by microfluidic mobility shift assay.
For assay [10], the target named is Tyrosine-protein kinase Fyn (Homo sapiens, UniProt P06241). As to the kind of experiment: Inhibition of FYN (unknown origin) by microfluidic mobility shift assay.
Chain of Tyrosine-protein kinase Fyn (P06241 whole entry): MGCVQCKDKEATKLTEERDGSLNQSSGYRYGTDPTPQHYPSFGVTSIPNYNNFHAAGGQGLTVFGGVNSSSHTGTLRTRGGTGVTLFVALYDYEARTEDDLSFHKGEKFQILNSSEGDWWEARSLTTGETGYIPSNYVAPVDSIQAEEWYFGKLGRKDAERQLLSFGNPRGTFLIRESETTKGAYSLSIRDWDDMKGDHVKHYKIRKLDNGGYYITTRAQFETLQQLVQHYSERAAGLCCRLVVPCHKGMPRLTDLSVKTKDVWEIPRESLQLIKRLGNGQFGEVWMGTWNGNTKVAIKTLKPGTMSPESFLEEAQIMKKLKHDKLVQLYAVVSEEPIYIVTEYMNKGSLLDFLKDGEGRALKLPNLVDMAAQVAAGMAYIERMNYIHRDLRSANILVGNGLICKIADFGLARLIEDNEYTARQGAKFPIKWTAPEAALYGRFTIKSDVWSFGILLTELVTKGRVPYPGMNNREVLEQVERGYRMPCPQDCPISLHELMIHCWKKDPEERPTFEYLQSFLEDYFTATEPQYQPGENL
Assay [11] deals with Tyrosine-protein kinase ABL1 (Homo sapiens, UniProt P00519). As to the kind of experiment: Inhibition of ABL (unknown origin) by microfluidic mobility shift assay.
Assay [12] concerns the target Glycogen synthase kinase-3 beta (Homo sapiens, UniProt P49841). As to the kind of experiment: Inhibition of GSK3beta (unknown origin) by microfluidic mobility shift assay.
For assay [13], the target named is Mitogen-activated protein kinase 1 (Homo sapiens, UniProt P28482). As to the kind of experiment: Inhibition of ERK2 (unknown origin) by microfluidic mobility shift assay.
Chain of Mitogen-activated protein kinase 1 (P28482 whole entry): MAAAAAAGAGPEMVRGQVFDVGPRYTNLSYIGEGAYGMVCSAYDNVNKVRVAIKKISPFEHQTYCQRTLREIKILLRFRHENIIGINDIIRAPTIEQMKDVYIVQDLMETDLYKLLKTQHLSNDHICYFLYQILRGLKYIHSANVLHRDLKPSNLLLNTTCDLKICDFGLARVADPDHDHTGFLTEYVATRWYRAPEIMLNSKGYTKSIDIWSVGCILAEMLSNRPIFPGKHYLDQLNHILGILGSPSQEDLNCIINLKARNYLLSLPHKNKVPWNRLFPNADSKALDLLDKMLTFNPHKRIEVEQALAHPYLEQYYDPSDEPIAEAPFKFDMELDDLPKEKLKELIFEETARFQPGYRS
The target of assay [14] is Mitogen-activated protein kinase 3 (Homo sapiens, UniProt P27361). Put plainly: Inhibition of ERK1 (unknown origin) by microfluidic mobility shift assay.
Assay [15] has as its target MAP kinase-activated protein kinase 5 (Homo sapiens, UniProt Q8IW41). As to the kind of experiment: Inhibition of PRAK (unknown origin) by microfluidic mobility shift assay.
For assay [16], the target named is Serine/threonine-protein kinase D2 (Homo sapiens, UniProt Q9BZL6). As to the kind of experiment: Inhibition of PKD2 (unknown origin) by microfluidic mobility shift assay.
Chain of Serine/threonine-protein kinase D2 (Q9BZL6 whole entry): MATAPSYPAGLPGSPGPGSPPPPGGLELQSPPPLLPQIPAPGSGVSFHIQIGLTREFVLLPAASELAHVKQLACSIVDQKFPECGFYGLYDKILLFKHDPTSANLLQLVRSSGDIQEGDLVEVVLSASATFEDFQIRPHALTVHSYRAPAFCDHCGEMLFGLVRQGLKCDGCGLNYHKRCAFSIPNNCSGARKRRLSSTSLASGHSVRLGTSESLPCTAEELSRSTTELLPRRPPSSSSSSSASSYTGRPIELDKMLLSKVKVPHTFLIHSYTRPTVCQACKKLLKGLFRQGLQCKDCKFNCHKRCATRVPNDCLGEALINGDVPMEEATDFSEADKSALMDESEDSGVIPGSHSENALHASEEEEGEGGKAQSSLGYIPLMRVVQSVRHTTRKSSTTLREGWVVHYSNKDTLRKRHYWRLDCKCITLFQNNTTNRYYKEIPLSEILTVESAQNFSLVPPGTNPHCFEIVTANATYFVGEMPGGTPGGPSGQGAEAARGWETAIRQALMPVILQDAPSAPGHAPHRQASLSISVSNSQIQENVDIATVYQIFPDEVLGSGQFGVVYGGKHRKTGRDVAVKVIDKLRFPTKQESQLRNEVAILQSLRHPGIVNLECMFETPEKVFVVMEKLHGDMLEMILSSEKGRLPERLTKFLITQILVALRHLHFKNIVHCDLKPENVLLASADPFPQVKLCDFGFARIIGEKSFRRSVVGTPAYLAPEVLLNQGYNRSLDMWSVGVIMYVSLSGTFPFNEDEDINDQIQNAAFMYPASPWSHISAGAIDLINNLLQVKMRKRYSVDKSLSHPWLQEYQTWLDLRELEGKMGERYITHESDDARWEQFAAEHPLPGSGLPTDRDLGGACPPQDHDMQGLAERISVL
Assay [17] can be described thus: Inhibition of MAPK (unknown origin) by microfluidic mobility shift assay. Further details: species or system Homo sapiens.
Assay [18] concerns the target Protein kinase C zeta type (Homo sapiens, UniProt Q05513). Put plainly: Inhibition of PKCzeta (unknown origin) by microfluidic mobility shift assay.
The target of assay [19] is Ribosomal protein S6 kinase alpha-5 (Homo sapiens, UniProt O75582). As to the kind of experiment: Inhibition of MSK1 (unknown origin) by microfluidic mobility shift assay.
Chain of Ribosomal protein S6 kinase alpha-5 (O75582 whole entry): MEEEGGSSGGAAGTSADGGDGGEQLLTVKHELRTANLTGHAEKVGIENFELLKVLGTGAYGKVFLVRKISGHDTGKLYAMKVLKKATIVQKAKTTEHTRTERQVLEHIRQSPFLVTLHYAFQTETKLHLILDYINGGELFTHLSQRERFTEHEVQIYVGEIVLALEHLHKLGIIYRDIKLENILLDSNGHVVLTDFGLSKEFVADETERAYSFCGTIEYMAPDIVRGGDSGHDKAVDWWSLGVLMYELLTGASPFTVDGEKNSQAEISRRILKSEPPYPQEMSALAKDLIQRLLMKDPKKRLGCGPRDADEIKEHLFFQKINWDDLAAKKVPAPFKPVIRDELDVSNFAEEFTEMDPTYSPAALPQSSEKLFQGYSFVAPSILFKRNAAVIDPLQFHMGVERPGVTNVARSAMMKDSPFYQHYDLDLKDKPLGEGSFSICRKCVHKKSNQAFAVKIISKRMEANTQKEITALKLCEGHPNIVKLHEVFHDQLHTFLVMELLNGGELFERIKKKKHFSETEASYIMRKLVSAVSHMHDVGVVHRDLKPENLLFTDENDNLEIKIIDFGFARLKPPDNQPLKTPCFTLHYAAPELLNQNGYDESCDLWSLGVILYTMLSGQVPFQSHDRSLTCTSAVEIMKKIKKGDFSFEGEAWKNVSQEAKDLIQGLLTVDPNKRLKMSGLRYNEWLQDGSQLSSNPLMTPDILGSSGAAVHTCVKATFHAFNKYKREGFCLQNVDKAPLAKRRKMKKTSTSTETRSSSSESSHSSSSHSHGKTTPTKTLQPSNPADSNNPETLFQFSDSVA
For assay [20], the target named is RAC-beta serine/threonine-protein kinase (Homo sapiens, UniProt P31751). Put plainly: Inhibition of AKT2 (unknown origin) by microfluidic mobility shift assay.
Chain of RAC-beta serine/threonine-protein kinase (P31751 whole entry): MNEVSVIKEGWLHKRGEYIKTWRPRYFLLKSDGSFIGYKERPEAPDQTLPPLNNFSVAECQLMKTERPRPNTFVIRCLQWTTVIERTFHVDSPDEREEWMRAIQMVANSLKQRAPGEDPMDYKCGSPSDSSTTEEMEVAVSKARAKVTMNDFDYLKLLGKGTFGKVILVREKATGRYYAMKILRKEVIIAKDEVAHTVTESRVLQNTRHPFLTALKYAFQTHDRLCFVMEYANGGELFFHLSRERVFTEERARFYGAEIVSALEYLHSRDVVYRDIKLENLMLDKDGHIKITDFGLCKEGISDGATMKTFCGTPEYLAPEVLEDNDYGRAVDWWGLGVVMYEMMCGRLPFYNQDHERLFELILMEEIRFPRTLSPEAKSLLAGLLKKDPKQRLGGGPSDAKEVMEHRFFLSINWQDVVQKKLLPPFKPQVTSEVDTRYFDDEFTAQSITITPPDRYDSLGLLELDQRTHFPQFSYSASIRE
Assay [21] concerns the target RAC-alpha serine/threonine-protein kinase (Homo sapiens, UniProt P31749). Put plainly: Inhibition of AKT1 (unknown origin) by microfluidic mobility shift assay.
For assay [22], the target named is Serine/threonine-protein kinase Chk2 (Homo sapiens, UniProt O96017). As to the kind of experiment: Inhibition of CHK2 (unknown origin) by microfluidic mobility shift assay.
Assay [23] concerns the target Ribosomal protein S6 kinase alpha-1 (Homo sapiens, UniProt Q15418). As to the kind of experiment: Inhibition of RSK1 (unknown origin) by microfluidic mobility shift assay.

Each structure is given as a SMILES string. pIC50: −log10 of the molar value.

Chain of Ribosomal protein S6 kinase alpha-2 (Homo sapiens) (Q15349 whole entry): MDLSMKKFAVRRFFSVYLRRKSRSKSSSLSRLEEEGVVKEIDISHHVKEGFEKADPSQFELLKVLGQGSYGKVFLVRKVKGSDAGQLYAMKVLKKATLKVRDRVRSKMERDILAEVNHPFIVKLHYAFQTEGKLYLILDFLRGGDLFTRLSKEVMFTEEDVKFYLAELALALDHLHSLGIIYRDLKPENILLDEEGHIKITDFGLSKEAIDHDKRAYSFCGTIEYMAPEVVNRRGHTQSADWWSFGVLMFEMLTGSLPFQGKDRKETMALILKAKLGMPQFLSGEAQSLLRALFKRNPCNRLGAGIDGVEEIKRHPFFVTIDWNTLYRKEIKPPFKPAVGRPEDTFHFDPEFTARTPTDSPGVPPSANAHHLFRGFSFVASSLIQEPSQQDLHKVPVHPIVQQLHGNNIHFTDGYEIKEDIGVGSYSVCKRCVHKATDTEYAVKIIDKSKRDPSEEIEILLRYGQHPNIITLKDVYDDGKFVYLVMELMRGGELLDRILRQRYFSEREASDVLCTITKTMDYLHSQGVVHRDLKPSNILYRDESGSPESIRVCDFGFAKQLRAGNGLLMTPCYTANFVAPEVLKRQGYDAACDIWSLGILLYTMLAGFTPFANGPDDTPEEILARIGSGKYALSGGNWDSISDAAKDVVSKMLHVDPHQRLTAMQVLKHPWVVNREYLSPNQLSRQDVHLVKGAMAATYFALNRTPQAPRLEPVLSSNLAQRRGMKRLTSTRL
Chain of MAP kinase-activated protein kinase 5 (Q8IW41 whole entry): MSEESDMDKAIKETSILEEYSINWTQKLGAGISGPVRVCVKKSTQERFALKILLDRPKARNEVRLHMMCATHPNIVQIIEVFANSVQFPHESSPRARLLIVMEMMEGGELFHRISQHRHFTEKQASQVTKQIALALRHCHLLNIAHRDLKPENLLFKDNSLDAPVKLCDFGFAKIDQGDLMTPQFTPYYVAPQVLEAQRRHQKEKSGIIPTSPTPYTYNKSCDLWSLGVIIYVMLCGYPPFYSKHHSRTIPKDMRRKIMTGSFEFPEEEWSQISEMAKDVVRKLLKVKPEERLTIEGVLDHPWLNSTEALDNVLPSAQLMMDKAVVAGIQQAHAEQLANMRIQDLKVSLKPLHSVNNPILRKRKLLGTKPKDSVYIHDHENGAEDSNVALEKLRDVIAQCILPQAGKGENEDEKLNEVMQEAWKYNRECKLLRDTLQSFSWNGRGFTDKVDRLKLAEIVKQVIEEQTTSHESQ
Chain of Glycogen synthase kinase-3 beta (P49841 whole entry): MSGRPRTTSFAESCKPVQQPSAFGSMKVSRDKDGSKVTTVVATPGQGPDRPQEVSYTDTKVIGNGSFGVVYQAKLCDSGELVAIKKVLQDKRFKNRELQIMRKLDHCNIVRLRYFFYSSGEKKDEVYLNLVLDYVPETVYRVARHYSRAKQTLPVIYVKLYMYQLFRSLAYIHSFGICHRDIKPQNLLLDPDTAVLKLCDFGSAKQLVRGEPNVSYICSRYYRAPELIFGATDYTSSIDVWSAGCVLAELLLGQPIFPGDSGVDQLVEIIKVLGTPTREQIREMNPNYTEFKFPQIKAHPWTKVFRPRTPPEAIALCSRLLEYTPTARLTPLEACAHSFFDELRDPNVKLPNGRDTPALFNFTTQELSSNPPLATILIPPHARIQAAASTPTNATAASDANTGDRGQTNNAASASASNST

For `c1ccc(C2CCNC3(CCN(c4ncnc5[nH]cnc45)CC3)C2)cc1` (racemic), the inhibition in assay [1] was 24%; in assay [2], 6%; in assay [3] it was 81%; in assay [4], 100%.
As for `c1nc(N2CCC3(CCCNC3)CC2)c2nc[nH]c2n1`, the pIC50 was 4.01 in assay [5]; 3.74 in assay [6]; 4.74 in assay [7]; 4.70 in [8]; 4.85 in assay [9]; 4.59 in [10]. The pIC50 in [11] is 5.15; in assay [12] it was 4.26; in assay [13] it was 4.42; in [14] it was 4.43; in assay [15], 4.39; in assay [16], 5.89. For the same compound, the negative-log IC50 (pIC50) in [17] was 4.72; in [18] it was 4.13; in assay [19] it was 6.15; in [20], 5.02; in assay [21], 5.80.
As to `c1ccc(CC2CCC3(CCN(c4ncnc5[nH]cnc45)CC3)NC2)cc1` (racemic), the inhibition in assay [1] was found to be 0%; in assay [2], 3%; in assay [3] it was 57%; in assay [4] it was 83%.
Regarding `c1nc(N2CCC3(CCCCN3)CC2)c2nc[nH]c2n1`, the pIC50 in assay [5] was 3.62; in assay [7] it was 3.82; in assay [8], 3.95; in assay [9], 3.75; in assay [10], 3.80; in assay [11], 3.90. In addition, the pIC50 in assay [12] was 3.86; in assay [13], 4.33; in [14] it was 4.22; in assay [22] it was 4.39; in assay [15] it was 3.65; in assay [16], 4.34. Further, the pIC50 in assay [17] was 3.99; in assay [23], 4.20; in assay [19], 5.28; in assay [20], 4.18; in assay [21], 4.85.
Regarding `c1ccc(CC2CCNC3(CCN(c4ncnc5[nH]cnc45)CC3)C2)cc1` (racemic), the inhibition in assay [1] came to 8%; in [2] it was 11%; in assay [3], 91%; in assay [4], 95%.

For orientation: inhibition means the drop in the measured response relative to a control, in per cent. What is called pIC50 is the negative decadic logarithm of the IC50, by convention in mol/L.

For the origin of these results see ChEMBL document CHEMBL2417369, “Synthesis and evaluation of heteroaryl substituted diazaspirocycles as scaffolds to probe the ATP-binding site of protein kinases” (Bioorg Med Chem, 2013).
